# Measured values: ChEMBL document CHEMBL4689842, “EUbOPEN Chemogenomics Library wave 1” (2021)
# Tested on: Fibroblast
# Assay: Multiplex assay against human fibroblast
# Type: toxicity, cell-based
# How it was run: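 Cells stained live at seeding with Hoechst33342, BioTracker Green Microtubule Cytoskeleton Dye, MitoTracker Red and Annexin V Alexa Fluor 680 were imaged on a CQ1 microscope at 37°C and 5% CO2 after compound addition. Their classification by CellPathfinder machine-learning gating ran from Hoechst high-intensity objects versus normal cells, to healthy, pyknosed or fragmented nuclei among normal cells, to mitotic or apoptotic among pyknosed cells. Tubulin, mitochondrial-mass and membrane-permeability phenotypes are per cents of healthy-nucleus cells.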
# [1] = 12 h, 1 µM, compound concentration 1 uM, replicate 1
# [2] = 12 h, 1 µM, compound concentration 1 uM, replicate 2
# [3] = 12 h, 10 µM, compound concentration 10 uM, replicate 1
# [4] = 12 h, 10 µM, compound concentration 10 uM, replicate 2
# [5] = 24 h, 1 µM, compound concentration 1 uM, replicate 1
# [6] = 24 h, 1 µM, compound concentration 1 uM, replicate 2
# [7] = 24 h, 10 µM, compound concentration 10 uM, replicate 1
# [8] = 24 h, 10 µM, compound concentration 10 uM, replicate 2
# [9] = 48 h, 1 µM, compound concentration 1 uM, replicate 1
# [10] = 48 h, 1 µM, compound concentration 1 uM, replicate 2
# [11] = 48 h, 10 µM, compound concentration 10 uM, replicate 1
# [12] = 48 h, 10 µM, compound concentration 10 uM, replicate 2
structure (smiles),measurement,setting,value
CN1CCC[C@@H]1CCO[C@](C)(c1ccccc1)c1ccc(Cl)cc1.O=C(O)/C=C/C(=O)O [CLEMASTINE FUMARATE],Population Apoptotic (%),[1],61%
same,Population Fragmented Nuclei (%),[1],35%
same,Population Healthy Nuclei (%),[1],39%
same,Population Hoechst High Intensity Objects (%),[1],20%
same,Population Membrane Permeable-Phenotype (%),[1],13%
same,Population Mitochondria Different-Phenotype (%),[1],10%
same,Population Mitotic Cells (%),[1],38%
same,Population Normal (%),[1],79%
same,Population Pyknosed Nuclei (%),[1],24%
same,Population Tubulin-Different-Phenotype (%),[1],37%
same,Total Cell Count,[1],92
same,Population Apoptotic (%),[2],50%
same,Population Fragmented Nuclei (%),[2],15%
same,Population Healthy Nuclei (%),[2],76%
same,Population Hoechst High Intensity Objects (%),[2],1%
same,Population Membrane Permeable-Phenotype (%),[2],3%
same,Population Mitochondria Different-Phenotype (%),[2],6%
same,Population Mitotic Cells (%),[2],50%
same,Population Normal (%),[2],98%
same,Population Pyknosed Nuclei (%),[2],7%
same,Population Tubulin-Different-Phenotype (%),[2],3%
same,Total Cell Count,[2],78
same,Population Apoptotic (%),[3],69%
same,Population Fragmented Nuclei (%),[3],26%
same,Population Healthy Nuclei (%),[3],43%
same,Population Hoechst High Intensity Objects (%),[3],10%
same,Population Membrane Permeable-Phenotype (%),[3],11%
same,Population Mitochondria Different-Phenotype (%),[3],49%
same,Population Mitotic Cells (%),[3],30%
same,Population Normal (%),[3],90%
same,Population Pyknosed Nuclei (%),[3],29%
same,Population Tubulin-Different-Phenotype (%),[3],77%
same,Total Cell Count,[3],160
same,Population Apoptotic (%),[4],85%
same,Population Fragmented Nuclei (%),[4],19%
same,Population Healthy Nuclei (%),[4],41%
same,Population Hoechst High Intensity Objects (%),[4],21%
same,Population Membrane Permeable-Phenotype (%),[4],6%
same,Population Mitochondria Different-Phenotype (%),[4],86%
same,Population Mitotic Cells (%),[4],14%
same,Population Normal (%),[4],78%
same,Population Pyknosed Nuclei (%),[4],38%
same,Population Tubulin-Different-Phenotype (%),[4],40%
same,Total Cell Count,[4],46
same,Population Apoptotic (%),[5],63%
same,Population Fragmented Nuclei (%),[5],36%
same,Population Healthy Nuclei (%),[5],50%
same,Population Hoechst High Intensity Objects (%),[5],32%
same,Population Membrane Permeable-Phenotype (%),[5],20%
same,Population Mitochondria Different-Phenotype (%),[5],17%
same,Population Mitotic Cells (%),[5],36%
same,Population Normal (%),[5],67%
same,Population Pyknosed Nuclei (%),[5],13%
same,Population Tubulin-Different-Phenotype (%),[5],60%
same,Total Cell Count,[5],118
same,Population Apoptotic (%),[6],18%
same,Population Fragmented Nuclei (%),[6],14%
same,Population Healthy Nuclei (%),[6],70%
same,Population Hoechst High Intensity Objects (%),[6],0%
same,Population Membrane Permeable-Phenotype (%),[6],5%
same,Population Mitochondria Different-Phenotype (%),[6],13%
same,Population Mitotic Cells (%),[6],81%
same,Population Normal (%),[6],99%
same,Population Pyknosed Nuclei (%),[6],15%
same,Population Tubulin-Different-Phenotype (%),[6],6%
same,Total Cell Count,[6],107
same,Population Apoptotic (%),[7],78%
same,Population Fragmented Nuclei (%),[7],34%
same,Population Healthy Nuclei (%),[7],48%
same,Population Hoechst High Intensity Objects (%),[7],16%
same,Population Membrane Permeable-Phenotype (%),[7],9%
same,Population Mitochondria Different-Phenotype (%),[7],76%
same,Population Mitotic Cells (%),[7],21%
same,Population Normal (%),[7],83%
same,Population Pyknosed Nuclei (%),[7],17%
same,Population Tubulin-Different-Phenotype (%),[7],85%
same,Total Cell Count,[7],190
same,Population Apoptotic (%),[8],76%
same,Population Fragmented Nuclei (%),[8],21%
same,Population Healthy Nuclei (%),[8],36%
same,Population Hoechst High Intensity Objects (%),[8],12%
same,Population Membrane Permeable-Phenotype (%),[8],26%
same,Population Mitochondria Different-Phenotype (%),[8],86%
same,Population Mitotic Cells (%),[8],23%
same,Population Normal (%),[8],87%
same,Population Pyknosed Nuclei (%),[8],41%
same,Population Tubulin-Different-Phenotype (%),[8],26%
same,Total Cell Count,[8],47
same,Population Apoptotic (%),[9],50%
same,Population Fragmented Nuclei (%),[9],46%
same,Population Healthy Nuclei (%),[9],45%
same,Population Hoechst High Intensity Objects (%),[9],27%
same,Population Membrane Permeable-Phenotype (%),[9],24%
same,Population Mitochondria Different-Phenotype (%),[9],2%
same,Population Mitotic Cells (%),[9],50%
same,Population Normal (%),[9],72%
same,Population Pyknosed Nuclei (%),[9],8%
same,Population Tubulin-Different-Phenotype (%),[9],42%
same,Total Cell Count,[9],136
same,Population Apoptotic (%),[10],0%
same,Population Fragmented Nuclei (%),[10],48%
same,Population Healthy Nuclei (%),[10],51%
same,Population Hoechst High Intensity Objects (%),[10],16%
same,Population Membrane Permeable-Phenotype (%),[10],11%
same,Population Mitochondria Different-Phenotype (%),[10],14%
same,Population Mitotic Cells (%),[10],0%
same,Population Normal (%),[10],83%
same,Population Pyknosed Nuclei (%),[10],0%
same,Population Tubulin-Different-Phenotype (%),[10],50%
same,Total Cell Count,[10],97
same,Population Apoptotic (%),[11],78%
same,Population Fragmented Nuclei (%),[11],38%
same,Population Healthy Nuclei (%),[11],45%
same,Population Hoechst High Intensity Objects (%),[11],24%
same,Population Membrane Permeable-Phenotype (%),[11],8%
same,Population Mitochondria Different-Phenotype (%),[11],72%
same,Population Mitotic Cells (%),[11],21%
same,Population Normal (%),[11],75%
same,Population Pyknosed Nuclei (%),[11],15%
same,Population Tubulin-Different-Phenotype (%),[11],83%
same,Total Cell Count,[11],197
same,Population Apoptotic (%),[12],75%
same,Population Fragmented Nuclei (%),[12],47%
same,Population Healthy Nuclei (%),[12],50%
same,Population Membrane Permeable-Phenotype (%),[12],3%
same,Population Mitochondria Different-Phenotype (%),[12],60%
same,Population Mitotic Cells (%),[12],25%
same,Population Pyknosed Nuclei (%),[12],2%
same,Population Tubulin-Different-Phenotype (%),[12],97%
same,Total Cell Count,[12],258
